According to ChEMBL document CHEMBL5678802, “Small-molecule p21-activated kinase inhibitor PF-3758309 is a potent inhibitor of oncogenic signaling and tumor growth” (Proc Natl Acad Sci U S A, 2010):

Experiments:
[1] = target: RAC-gamma serine/threonine-protein kinase (Homo sapiens, UniProt Q9Y243); test: Inhibition of human AKT3 in presence of ATP relative to control; conditions: concentration not given here
[2] = target: Protein kinase C beta type (Homo sapiens, UniProt P05771); test: Inhibition of human PKCbeta-II in presence of ATP
[3] = tested on: T84; test: Antiproliferative activity against human T84 cells assessed as inhibition of cell proliferation incubated for 3 days by CellTiter-Glo Luminescent Cell Viability Assay; type: functional, cell-based; conditions: T84, 72 h
Outline: (§1)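 Cells of each line were plated in 384-well plates on day 1 and exposed to compound from day 2 for 3 days. On day 5 all medium was aspirated. Viable cell number was read by CellTiter-Glo luminescence, which quantifies cellular ATP.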

[4] = tested on: MDA-MB-436; test: Antiproliferative activity against human MDA-MB-436 cells assessed as inhibition of cell proliferation incubated for 3 days by CellTiter-Glo Luminescent Cell Viability Assay; type: functional, cell-based; conditions: MDA-MB-436, 72 h
Outline: (§2)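 Cancer cell lines seeded in 384-well plates on day 1; compound added on day 2 and left for 3 days. On day 5 all medium was aspirated, and viable cells were quantified by CellTiter-Glo luminescence, which measures cellular ATP. Dose-dependent effects on proliferation were determined.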

[5] = Drug concentration in nude mouse plasma xenografted with human HCT-116 cells at 3.3 mg/kg administered via pump for 9 days by LC-MS/MS analysis; type: ADME, organism-based; conditions: time 9 day
[6] = tested on: NCI-H2170; test: Inhibition of anchorage independent cell growth in human NCI-H2170 cells incubated for 6 days by Alamar blue reagent based fluorescence plate reader analysis; type: functional; conditions: NCI-H2170, 144 h
[7] = tested on: SW1990; test: Antiproliferative activity against human SW1990 cells assessed as inhibition of cell proliferation incubated for 3 days by CellTiter-Glo Luminescent Cell Viability Assay; type: functional, cell-based; conditions: SW1990, 72 h; outline: as §1
[8] = target: Tyrosine-protein kinase Fgr (Homo sapiens, UniProt P09769); test: Inhibition of human FGR in presence of ATP by cellular assay
Chain of Tyrosine-protein kinase Fgr (P09769 whole entry): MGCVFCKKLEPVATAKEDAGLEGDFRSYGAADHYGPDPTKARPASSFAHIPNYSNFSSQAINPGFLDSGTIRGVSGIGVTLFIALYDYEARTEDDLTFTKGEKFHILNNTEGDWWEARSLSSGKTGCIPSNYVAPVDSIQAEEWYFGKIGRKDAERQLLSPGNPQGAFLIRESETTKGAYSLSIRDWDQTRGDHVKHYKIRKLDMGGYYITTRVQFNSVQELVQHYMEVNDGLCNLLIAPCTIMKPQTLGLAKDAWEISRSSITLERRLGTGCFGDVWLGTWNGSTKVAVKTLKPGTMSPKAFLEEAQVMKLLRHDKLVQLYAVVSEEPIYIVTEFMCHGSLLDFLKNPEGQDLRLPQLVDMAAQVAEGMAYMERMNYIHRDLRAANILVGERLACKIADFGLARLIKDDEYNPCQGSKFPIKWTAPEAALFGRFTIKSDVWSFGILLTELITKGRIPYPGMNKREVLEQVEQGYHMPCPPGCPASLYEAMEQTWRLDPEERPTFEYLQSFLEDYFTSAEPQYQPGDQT

[9] = target: T1, Tyrosine-protein kinase Fyn (Homo sapiens, UniProt P06241); test: Inhibition of human FYN in presence of ATP by cellular assay
T1 sequence (P06241 whole entry): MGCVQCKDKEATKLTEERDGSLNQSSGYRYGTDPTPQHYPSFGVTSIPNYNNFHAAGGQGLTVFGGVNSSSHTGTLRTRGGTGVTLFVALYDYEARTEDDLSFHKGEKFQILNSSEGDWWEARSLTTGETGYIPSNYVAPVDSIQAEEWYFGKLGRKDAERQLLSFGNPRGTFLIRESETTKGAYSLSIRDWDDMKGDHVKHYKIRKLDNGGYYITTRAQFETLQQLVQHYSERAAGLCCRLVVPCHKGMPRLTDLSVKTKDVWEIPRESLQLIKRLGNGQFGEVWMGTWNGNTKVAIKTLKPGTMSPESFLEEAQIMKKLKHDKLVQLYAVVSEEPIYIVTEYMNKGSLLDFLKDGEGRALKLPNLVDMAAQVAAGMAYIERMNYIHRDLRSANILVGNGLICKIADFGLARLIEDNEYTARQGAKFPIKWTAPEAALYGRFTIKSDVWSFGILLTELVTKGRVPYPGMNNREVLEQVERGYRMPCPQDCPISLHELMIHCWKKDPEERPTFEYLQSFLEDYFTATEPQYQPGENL

[10] = tested on: BT-549; test: Antiproliferative activity against human BT-549 cells assessed as inhibition of cell proliferation incubated for 3 days by CellTiter-Glo Luminescent Cell Viability Assay; type: functional, cell-based; conditions: BT-549, 72 h; outline: as §2
[11] = target: T1, Tyrosine-protein kinase Fyn; test: Inhibition of human FYN assessed as inhibition constant in presence of ATP
[12] = target: T2, Serine/threonine-protein kinase D1 (Homo sapiens, UniProt Q15139); test: Inhibition of human PKCmu in presence of ATP
T2 sequence (Q15139 whole entry): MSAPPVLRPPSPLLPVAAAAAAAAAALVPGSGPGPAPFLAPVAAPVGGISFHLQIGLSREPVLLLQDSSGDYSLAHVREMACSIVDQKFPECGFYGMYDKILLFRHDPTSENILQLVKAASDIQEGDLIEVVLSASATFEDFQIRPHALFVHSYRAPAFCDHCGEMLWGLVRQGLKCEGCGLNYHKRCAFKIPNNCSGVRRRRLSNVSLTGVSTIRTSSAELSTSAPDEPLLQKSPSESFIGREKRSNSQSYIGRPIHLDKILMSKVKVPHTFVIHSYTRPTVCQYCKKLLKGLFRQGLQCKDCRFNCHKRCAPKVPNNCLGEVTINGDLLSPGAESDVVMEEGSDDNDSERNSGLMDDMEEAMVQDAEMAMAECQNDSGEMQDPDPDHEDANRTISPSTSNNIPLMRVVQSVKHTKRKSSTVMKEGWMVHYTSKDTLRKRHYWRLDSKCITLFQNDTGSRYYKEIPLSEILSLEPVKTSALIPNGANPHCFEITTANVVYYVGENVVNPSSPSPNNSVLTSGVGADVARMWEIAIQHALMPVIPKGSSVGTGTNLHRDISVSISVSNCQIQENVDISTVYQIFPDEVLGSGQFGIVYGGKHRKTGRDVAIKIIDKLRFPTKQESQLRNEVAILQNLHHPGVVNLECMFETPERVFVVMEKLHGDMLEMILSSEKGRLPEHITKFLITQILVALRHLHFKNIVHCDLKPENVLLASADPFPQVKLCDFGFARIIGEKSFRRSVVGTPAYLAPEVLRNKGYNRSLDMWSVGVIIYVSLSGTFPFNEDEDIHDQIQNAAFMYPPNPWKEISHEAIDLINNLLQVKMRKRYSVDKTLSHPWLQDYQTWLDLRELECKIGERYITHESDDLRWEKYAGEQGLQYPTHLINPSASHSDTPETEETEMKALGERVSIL

[13] = target: High affinity nerve growth factor receptor (Homo sapiens, UniProt P04629); test: Inhibition of human TRKa in presence of ATP by cellular assay
Chain of High affinity nerve growth factor receptor (P04629 whole entry): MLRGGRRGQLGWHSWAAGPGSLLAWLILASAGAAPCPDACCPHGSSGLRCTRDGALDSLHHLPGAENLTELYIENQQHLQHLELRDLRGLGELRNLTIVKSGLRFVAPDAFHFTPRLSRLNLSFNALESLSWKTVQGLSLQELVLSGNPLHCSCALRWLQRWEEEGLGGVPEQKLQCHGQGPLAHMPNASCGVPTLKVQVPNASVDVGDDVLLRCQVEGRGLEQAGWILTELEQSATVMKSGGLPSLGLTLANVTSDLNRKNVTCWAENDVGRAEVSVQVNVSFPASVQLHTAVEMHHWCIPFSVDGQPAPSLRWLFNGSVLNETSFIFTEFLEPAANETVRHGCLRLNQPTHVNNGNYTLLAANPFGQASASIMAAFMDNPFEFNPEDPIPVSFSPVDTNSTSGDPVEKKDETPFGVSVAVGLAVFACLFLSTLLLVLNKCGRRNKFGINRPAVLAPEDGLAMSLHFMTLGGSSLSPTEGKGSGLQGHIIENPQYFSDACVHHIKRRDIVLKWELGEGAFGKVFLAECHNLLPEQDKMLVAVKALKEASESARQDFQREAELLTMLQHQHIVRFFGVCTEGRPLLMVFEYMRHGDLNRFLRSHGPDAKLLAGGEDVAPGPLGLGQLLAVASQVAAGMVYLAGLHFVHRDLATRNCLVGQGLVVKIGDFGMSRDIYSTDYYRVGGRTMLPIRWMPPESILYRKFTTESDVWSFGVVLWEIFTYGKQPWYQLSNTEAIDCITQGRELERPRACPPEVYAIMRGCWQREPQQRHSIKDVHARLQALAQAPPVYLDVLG

[14] = tested on: HCT-116; test: Induction of cell cycle arrest in human HCT-116 cells assessed as accumulation of cells at sub G1 phase at 100 nM measured after 48 hrs by fluorescence activated cell sorter analysis (reference value: 1.84%); type: functional
[15] = target: Protein kinase C theta type (Homo sapiens, UniProt Q04759); test: Inhibition of human PKCtheta in presence of ATP
Chain of Protein kinase C theta type (Q04759 whole entry): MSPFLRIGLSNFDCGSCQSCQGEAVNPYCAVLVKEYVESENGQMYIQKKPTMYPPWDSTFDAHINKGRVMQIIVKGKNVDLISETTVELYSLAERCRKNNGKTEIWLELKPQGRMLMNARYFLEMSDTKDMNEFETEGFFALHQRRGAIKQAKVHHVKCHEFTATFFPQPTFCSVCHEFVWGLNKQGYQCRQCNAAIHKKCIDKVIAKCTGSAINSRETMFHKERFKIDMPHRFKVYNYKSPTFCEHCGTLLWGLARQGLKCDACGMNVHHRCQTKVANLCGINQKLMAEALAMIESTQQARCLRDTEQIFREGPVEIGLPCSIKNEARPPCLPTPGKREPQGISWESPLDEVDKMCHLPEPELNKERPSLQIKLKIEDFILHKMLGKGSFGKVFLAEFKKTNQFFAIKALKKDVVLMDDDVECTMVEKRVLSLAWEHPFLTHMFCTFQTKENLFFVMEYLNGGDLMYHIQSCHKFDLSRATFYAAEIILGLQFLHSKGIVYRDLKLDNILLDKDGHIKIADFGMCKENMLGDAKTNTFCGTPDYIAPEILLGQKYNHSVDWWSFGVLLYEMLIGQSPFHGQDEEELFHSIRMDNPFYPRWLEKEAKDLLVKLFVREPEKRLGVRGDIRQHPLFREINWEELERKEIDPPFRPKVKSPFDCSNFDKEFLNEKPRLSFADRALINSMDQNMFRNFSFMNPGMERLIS

[16] = tested on: HCC4006; test: Inhibition of anchorage independent cell growth in human HCC4006 cells incubated for 6 days by Alamar blue reagent based fluorescence plate reader analysis; type: functional; conditions: HCC4006, 144 h
[17] = target: Ribosomal protein S6 kinase alpha-3 (Homo sapiens, UniProt P51812); test: Inhibition of human RSK2 assessed as inhibition constant in presence of ATP
Chain of Ribosomal protein S6 kinase alpha-3 (P51812 whole entry): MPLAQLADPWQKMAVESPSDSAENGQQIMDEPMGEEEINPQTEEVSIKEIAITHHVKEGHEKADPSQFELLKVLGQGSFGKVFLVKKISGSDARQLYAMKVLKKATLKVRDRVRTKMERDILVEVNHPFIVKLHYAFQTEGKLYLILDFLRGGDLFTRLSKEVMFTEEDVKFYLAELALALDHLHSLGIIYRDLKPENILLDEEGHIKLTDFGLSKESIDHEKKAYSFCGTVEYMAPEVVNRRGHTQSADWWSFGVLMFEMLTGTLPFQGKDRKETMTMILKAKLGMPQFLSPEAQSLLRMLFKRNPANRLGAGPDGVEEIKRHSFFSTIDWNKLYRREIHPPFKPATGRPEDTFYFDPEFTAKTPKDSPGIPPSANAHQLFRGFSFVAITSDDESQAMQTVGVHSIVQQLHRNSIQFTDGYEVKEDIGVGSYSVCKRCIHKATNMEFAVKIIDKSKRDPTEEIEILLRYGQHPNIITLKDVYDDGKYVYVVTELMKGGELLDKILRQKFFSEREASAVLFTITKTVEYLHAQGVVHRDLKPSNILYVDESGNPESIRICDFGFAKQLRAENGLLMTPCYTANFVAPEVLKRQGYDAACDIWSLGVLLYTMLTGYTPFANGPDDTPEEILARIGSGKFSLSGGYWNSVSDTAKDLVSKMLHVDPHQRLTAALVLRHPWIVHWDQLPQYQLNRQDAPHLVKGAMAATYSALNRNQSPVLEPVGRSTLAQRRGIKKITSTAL

[18] = target: Ribosomal protein S6 kinase alpha-2 (Homo sapiens, UniProt Q15349); test: Inhibition of human RSK3 assessed as inhibition constant in presence of ATP
Chain of Ribosomal protein S6 kinase alpha-2 (Q15349 whole entry): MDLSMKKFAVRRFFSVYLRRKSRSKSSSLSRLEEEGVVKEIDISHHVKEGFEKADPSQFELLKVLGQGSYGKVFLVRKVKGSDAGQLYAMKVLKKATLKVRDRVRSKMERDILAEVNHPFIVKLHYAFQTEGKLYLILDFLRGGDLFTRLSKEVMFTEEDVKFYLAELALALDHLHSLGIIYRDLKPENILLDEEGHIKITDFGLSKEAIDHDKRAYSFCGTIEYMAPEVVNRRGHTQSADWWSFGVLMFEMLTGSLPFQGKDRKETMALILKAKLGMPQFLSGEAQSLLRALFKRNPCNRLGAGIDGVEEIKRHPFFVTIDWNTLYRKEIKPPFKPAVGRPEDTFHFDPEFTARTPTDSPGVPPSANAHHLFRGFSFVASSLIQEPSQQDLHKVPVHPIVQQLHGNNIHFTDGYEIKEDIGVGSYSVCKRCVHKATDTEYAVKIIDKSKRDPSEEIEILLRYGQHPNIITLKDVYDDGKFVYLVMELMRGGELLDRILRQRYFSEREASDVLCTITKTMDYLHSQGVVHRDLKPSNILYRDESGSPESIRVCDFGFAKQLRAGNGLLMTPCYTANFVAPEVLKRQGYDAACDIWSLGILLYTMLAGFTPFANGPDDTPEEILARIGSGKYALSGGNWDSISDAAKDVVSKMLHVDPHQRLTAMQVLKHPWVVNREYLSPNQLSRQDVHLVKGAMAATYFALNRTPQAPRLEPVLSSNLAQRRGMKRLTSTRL

[19] = tested on: NCI-H23; test: Inhibition of anchorage independent cell growth in human NCI-H23 cells incubated for 6 days by Alamar blue reagent based fluorescence plate reader analysis; type: functional; conditions: NCI-H23, 144 h
[20] = tested on: DAN-G; test: Antiproliferative activity against human DAN-G cells assessed as inhibition of cell proliferation incubated for 3 days by CellTiter-Glo Luminescent Cell Viability Assay; type: functional, cell-based; conditions: 72 h; outline: as §2
[21] = tested on: NCI-H358; test: Antiproliferative activity against human NCI-H358 cells assessed as inhibition of cell proliferation incubated for 3 days by CellTiter-Glo Luminescent Cell Viability Assay; type: functional, cell-based; conditions: NCI-H358, 72 h; outline: as §1
[22] = tested on: HCC1187; test: Antiproliferative activity against human HCC1187 cells assessed as inhibition of cell proliferation incubated for 3 days by CellTiter-Glo Luminescent Cell Viability Assay; type: functional, cell-based; conditions: HCC1187, 72 h; outline: as §2
[23] = tested on: HCT-116; test: Induction of cell cycle arrest in human HCT-116 cells assessed as accumulation of cells at G0/G1 phase at 100 nM measured after 48 hrs by fluorescence activated cell sorter analysis (reference value: 50.74%); type: functional
[24] = target: T2, Serine/threonine-protein kinase D1; test: Inhibition of human PKCmu in presence of ATP by cellular assay
[25] = tested on: Hs-578T; test: Antiproliferative activity against human Hs-578T cells assessed as inhibition of cell proliferation incubated for 3 days by CellTiter-Glo Luminescent Cell Viability Assay; type: functional, cell-based; conditions: 72 h; outline: as §2

Chain of RAC-gamma serine/threonine-protein kinase (Q9Y243 whole entry): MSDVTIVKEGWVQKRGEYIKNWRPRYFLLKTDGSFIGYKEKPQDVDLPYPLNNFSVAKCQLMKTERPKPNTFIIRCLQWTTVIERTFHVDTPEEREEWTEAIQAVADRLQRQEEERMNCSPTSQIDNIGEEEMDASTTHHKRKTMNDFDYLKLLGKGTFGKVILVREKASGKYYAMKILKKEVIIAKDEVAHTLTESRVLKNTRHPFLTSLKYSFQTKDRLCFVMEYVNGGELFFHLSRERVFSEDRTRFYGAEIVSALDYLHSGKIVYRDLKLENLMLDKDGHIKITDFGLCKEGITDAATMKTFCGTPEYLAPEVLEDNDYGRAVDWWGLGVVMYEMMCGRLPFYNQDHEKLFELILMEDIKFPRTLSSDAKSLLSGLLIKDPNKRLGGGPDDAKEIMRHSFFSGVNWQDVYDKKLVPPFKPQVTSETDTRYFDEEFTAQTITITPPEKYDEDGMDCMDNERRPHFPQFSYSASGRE

inhibition [1]: 74% | IC50 [2]: 156 nM | IC50 [4]: 0.79 nM | concentration at 216 h [5]: 37 ng/mL | IC50 [6]: 6.04 nM | IC50 [7]: 127 nM | IC50 [8]: 4680 nM | IC50 [9]: 1090 nM | IC50 [10]: 0.41 nM | Ki [11]: 26 nM | IC50 [12]: 21 nM | IC50 [13]: 2410 nM | IC50 [15]: 28 nM | IC50 [16]: 3.79 nM | Ki [17]: 5 nM | Ki [18]: 11 nM | IC50 [19]: 3.45 nM | IC50 [21]: 11 nM | IC50 [22]: 0.24 nM | IC50 [24]: 2830 nM
SMILES: Cc1nc(Nc2n[nH]c3c2CN(C(=O)N[C@H](CN(C)C)c2ccccc2)C3(C)C)c2sccc2n1 [PF-03758309]
IC50 [3]: 89 nM | Activity [14]: 12.43% | IC50 [20]: 518 nM | Activity [23]: 49.41% | IC50 [25]: 0.37 nM
